Screening data as filed in PubChem.
CSN deneddyl inh = blocks human CSN-mediated cullin deneddylation; Purified CSN, SCF-Nedd8-OG deneddylation, fluorescence polarization; inhibition, % at 12.5 µM; 360,000 compounds, 0.38% hits;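 active = pattern-corrected inhibition above about 35%, with an unprinted fluorescence ratio check between 0.5 and 1.5, limit read from the data, passing the limit was not always enough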
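Assay system: Purified human Csn5 enzyme expressed in HEK293T cells | Amount: Enzyme 0.24 nM | Measured by: Fluorescence polarization readout | Medium: Tris/NaCl/DTT buffer, pH 7.5 | Compound dosing: One concentration, 12.5 µM, 0.25% DMSO | Times: 90 min incubation of compound, enzyme and substrate at room temperature | Control set: no-enzyme wells high, enzyme-with-substrate wells low | Read-out: % inhibition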
PKA-R2B activ = PKA-R2B complex activation | AID 504700 | activation, % at 11.4 µM | P22694+P31323 | 340,000 compounds, 0.079% hits | PKA-R2B holoenzyme dissociation, Cy5-IP20 fluorescence polarization; R2B truncated from residue 108, S112A mutant; 0% DMSO only, 100% 113 µM cGMP;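 active = activation above a cutoff set at the mean over all compounds plus 3 SD, cut at about 18% in these data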;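 also: higher means more holoenzyme dissociation and a rise in polarization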
Target sequence (P31323 whole entry, looked up, other chains not shown, the tested form may be a part): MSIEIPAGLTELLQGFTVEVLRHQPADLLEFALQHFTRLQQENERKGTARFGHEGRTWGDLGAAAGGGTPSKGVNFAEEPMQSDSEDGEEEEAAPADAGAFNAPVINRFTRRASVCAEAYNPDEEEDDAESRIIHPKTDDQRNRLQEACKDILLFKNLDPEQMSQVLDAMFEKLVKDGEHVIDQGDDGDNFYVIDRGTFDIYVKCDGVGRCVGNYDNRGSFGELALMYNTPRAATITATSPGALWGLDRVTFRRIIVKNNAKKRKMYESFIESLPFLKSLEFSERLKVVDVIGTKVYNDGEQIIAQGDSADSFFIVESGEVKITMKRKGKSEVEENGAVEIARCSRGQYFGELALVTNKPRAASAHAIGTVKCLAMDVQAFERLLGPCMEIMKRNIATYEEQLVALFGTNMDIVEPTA
PKA-R1A activ = PKA-R1A complex activation; P00514+P68181; PKA-R1A dissociation, Cy5-IP20 fluorescence polarization; scaled: DMSO 0%, 113 µM cGMP 100%; activation, % at 11.4 µM; 340,000 compounds, 0.083% hits;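 active = percent activation above the mean of all tested compounds plus 3 SD, cut at about 19% in these data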;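 also: higher means more PKAc released from R1A so a rise in polarization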
TPT1 inhibitor = inhibitors of Candida albicans tRNA 2'-phosphotransferase TPT1; 300,000 compounds, 0.81% hits; recombinant caTPT1, FP RNA substrate dephosphorylation; inhibition, % at 5 µM;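 active = inhibition above the mean of all tested compounds plus 3 SD, set per screening campaign, cut at about 24% in these data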
HNF4A DNA FP = change in binding of human HNF4 alpha to DNA. P41235. AID 1224865. activity change, % at 10 µM. 360,000 compounds, 0.3% hits. HNF4a-FITC DNA binding, fluorescence polarization, 1 h; in the data active = activity change above about 30%, passing the limit was not always enough
Rpn11 inh = blocks the human proteasome subunit Rpn11; human 26S proteasome, Ub4-pepOG fluorescence polarization; 20S core pre-blocked with epoxomicin; calls only at 20 µM; 360,000 compounds, 0.59% hits;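 active = inhibition at 20 µM, scaled to each plate's controls, above about 33%, limit read from the data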
TPT1 inh confirm = confirmation of Candida albicans TPT1 inhibitors | shares compounds with TPT1 inhibitor | recombinant caTPT1, fluorescence polarization, RNase T1 coupled | inhibition, % at 5 µM | 2,400 compounds, 74% hits | AID 2149;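 active = inhibition above the primary screen limit, the mean inhibition of all tested compounds plus 3 SD, cut at about 25% in these data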
RNase T1 inh = counter-screen for TPT1 inhibitors: inhibitors of Aspergillus oryzae RNase T1; inhibition, % at 5 µM; AID 2153; RNase T1 cleavage, fluorescence polarization, 1536-well; shares compounds with TPT1 inhibitor; 2,400 compounds, 83% hits;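 active = inhibition above the solvent-only control well mean plus 3 SD, limit set per screening run, cut at about 23% in these data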;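 also: inhibitors block cleavage so intact labeled substrate keeps polarization high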
Target sequence (P00651 whole entry, looked up): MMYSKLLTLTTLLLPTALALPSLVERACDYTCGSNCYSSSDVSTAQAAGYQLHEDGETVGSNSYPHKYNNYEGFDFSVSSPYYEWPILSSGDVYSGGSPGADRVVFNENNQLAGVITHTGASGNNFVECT
R2B FP artifact = counter-screen for PKA-R2B activators: fluorescence polarization artifacts | shares compounds with PKA-R2B activ | FP artifact counterscreen | activation, % at 11.4 µM | 270 compounds, 6% hits | AID 504796; in the data active = activation above about 20%;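 also: Cy5 labelled IP20 peptide probe with compound but no PKA protein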
PKA-R2B confirm = confirmation of human PKA-R2B complex activators. shares compounds with PKA-R2B activ. fluorescence polarization, activation. activation, % at 11.4 µM. 270 compounds, 9% hits. AID 504797; in the data active = activation above about 19%
Target sequence (P31323 whole entry, looked up): as the sequence (P31323 whole entry, looked up, other chains not shown, the tested form may be a part) above
HNF4A confirm = change in binding of human HNF4 alpha to DNA, retest; shares compounds with HNF4A DNA FP; HNF4A-FITC DNA binding, fluorescence polarization, 1 h; activity change, % at 12.5 µM; 210 compounds, 99% hits; AID 1224897; call rule not given here
Large screens that a line does not name were inactive (follow-up assays come after a bar, where shown). Only some compounds are listed: those with a hit (about 1.6% of all), similar ones and a draw of the others.

COc1ccc(NC(=O)CS(=O)(=O)c2ccc(Br)cc2)cc1	none
CCOC(=O)N1CCN(Cc2nc3c(c(=O)n(C)c(=O)n3C)n2Cc2ccc(F)cc2)CC1	PKA-R2B activ 19.1 | R2B FP artifact inactive | PKA-R2B confirm inactive
CC(C)(C)C(=O)Nc1nc(C2CCCN2S(=O)(=O)c2ccc(Cl)cc2)cs1 (stereo unspecified)	PKA-R2B activ 19.3 | R2B FP artifact inactive | PKA-R2B confirm inactive
Oc1ccc(/C=N/Nc2ncnc3nc[nH]c23)cc1	PKA-R2B activ 22.1 | R2B FP artifact inactive | PKA-R2B confirm inactive
Cc1c(Cl)c(C(=O)NC2C3CC4CC(C3)CC2C4)nn1C (stereo unspecified)	PKA-R2B activ 20.2 | R2B FP artifact inactive | PKA-R2B confirm inactive
Cc1cccc2cc(CN(CCCO)C(=O)Nc3ccccc3Cl)c(=O)[nH]c12	PKA-R2B activ 23.2 | R2B FP artifact inactive | PKA-R2B confirm inactive
NC(=O)C1CCN(c2ccc3c(c2)S(=O)(=O)c2ccccc2C3=O)CC1	TPT1 inhibitor 30.8, HNF4A DNA FP 47.2 (not shown: Rpn11 inh) | TPT1 inh confirm 38.2 | RNase T1 inh 47.7 | HNF4A confirm 67.0
Cc1ccc(S(=O)(=O)NNC(=O)C(=O)NNS(=O)(=O)c2ccc(C)cc2)cc1	none
CC(=O)c1ccc(-c2ccc(C(=O)NCC(c3ccco3)N(C)C)o2)cc1 (stereo unspecified)	none (no result: TPT1 inhibitor)
O=C1Nc2ccccc2/C1=C/c1cnc(-c2ccccc2)[nH]1	PKA-R2B activ 18.7 | R2B FP artifact inactive | PKA-R2B confirm inactive
CC12CCC(c3n[nH]c(=S)nc31)C2(C)C (stereo unspecified)	none
O=c1c2ccccc2c(/C=N/c2nnc(Cc3ccccc3)s2)c(O)n1-c1ccc(Cl)cn1	CSN deneddyl inh 41.4, TPT1 inhibitor 25.1, HNF4A DNA FP 86.4 (not shown: Rpn11 inh) | TPT1 inh confirm 153.8 | RNase T1 inh 146.2 | HNF4A confirm 94.8
CCC(=O)Nc1ccccc1N1CCN(c2ccc(F)cc2)CC1	PKA-R2B activ 18.9 | R2B FP artifact inactive | PKA-R2B confirm inactive
Cc1nc(C)c(C(=O)N(c2ccccc2F)C(C(=O)NCC2CCCO2)c2ccccc2)s1 (stereo unspecified)	none
CCOC(=O)C1(Cc2ccc(OC)cc2)CCN(C(=O)CCc2cccnc2)CC1	none
C=CCNc1sc(C(=O)c2ccc(Br)s2)c(N)c1C#N	TPT1 inhibitor 27.9, HNF4A DNA FP 54.9 (not shown: Rpn11 inh) | TPT1 inh confirm 37.8 | RNase T1 inh 48.6 | HNF4A confirm 50.8
O=C(Nc1ccc2c(c1)OCO2)c1ccc2c(c1)S(=O)(=O)c1ccccc1C2=O	none
CCN1CCN(c2ccc(S(=O)(=O)N3CCOCC3)cc2NC(=O)c2ccc(F)cc2Cl)CC1	PKA-R2B activ 19.0 | R2B FP artifact inactive | PKA-R2B confirm inactive
Cc1cc(C)c2c(n1)nn1c(NCCN3CCOCC3)cc(C)nc21	PKA-R2B activ 18.4 | R2B FP artifact inactive | PKA-R2B confirm inactive
Oc1ccccc1OCC(O)c1ccccc1 (stereo unspecified)	PKA-R2B activ 18.5 | R2B FP artifact inactive | PKA-R2B confirm inactive
N#Cc1nc(-c2cccs2)oc1NCC1CCCO1 (stereo unspecified)	PKA-R2B activ 19.0 | R2B FP artifact inactive | PKA-R2B confirm inactive
CC1CCN(c2ccc3c(c2)S(=O)(=O)c2ccccc2C3=O)CC1	TPT1 inhibitor 65.2, HNF4A DNA FP 58.4 (not shown: Rpn11 inh) | TPT1 inh confirm 79.7 | RNase T1 inh 87.5 | HNF4A confirm 71.5
CCOC(=O)C1=NNC(C(=O)c2ccccc2)C1c1ccc(C)cc1 (stereo unspecified)	none
O=C(CSc1ccc(-c2ccncc2)nn1)N1CCCC1	none
COc1ccccc1C1CC(c2ccccc2)=NN1S(=O)(=O)c1ccccc1 (stereo unspecified)	none
C=CCNc1nc(-c2cccs2)c(CC(=O)O)s1	none
CCc1ccc(NC(=O)CS(=O)CC(=O)Nc2ccc(-n3cnnn3)c(C)c2)cc1 (stereo unspecified)	none
CCOc1ccccc1CN1CCNC(=O)C1CC(=O)N(C)CCc1cnn(C)c1 (stereo unspecified)	none
CCC(=O)N1CCC(C)(C(=O)Nc2ccc3c(c2)OCCO3)C1 (stereo unspecified)	none (no result: PKA-R2B activ, PKA-R1A activ, TPT1 inhibitor)
CCc1cc2c(=O)n(CC(=O)NC3CCCCC3)cnc2s1	PKA-R2B activ 18.7 | R2B FP artifact inactive | PKA-R2B confirm inactive
Cn1c(=O)c(S(=O)C2CCCCC2)c(O)c2ccccc21 (stereo unspecified)	none
CC(C)Cn1c(=O)c(C(=O)NCc2ccccn2)c(O)c2ccccc21	PKA-R2B activ 20.9 | R2B FP artifact inactive | PKA-R2B confirm inactive
Cc1cc(C(=O)O)ccc1-n1c(C)cc(/C=C(/C#N)C(=O)Nc2ccccc2)c1C	none (no result: PKA-R2B activ, PKA-R1A activ)
CC1=NN(c2ccc([N+](=O)[O-])cc2)C(=O)/C1=C\N(C)C	none
CCCCNC1=CC(=O)C(NCCCC)=CC1=O	none (no result: TPT1 inhibitor)
C=CCN1C(=O)/C(=C/c2ccsc2)SC1=S	none
Cc1nn(C)c(C)c1NC(=O)COc1ccccc1C#N	none (no result: TPT1 inhibitor)
O=C(CSc1nnc2c(n1)[nH]c1ccccc12)NCc1ccccc1F	none
CC1CN(Cc2nnc(-c3ccccc3)o2)CC(C)O1 (stereo unspecified)	PKA-R2B activ 22.3 | R2B FP artifact inactive | PKA-R2B confirm inactive
CCN1CCN(CC(=O)Nc2c(OC)cccc2OC)CC1	none
COc1cccc2cc(C(=O)NCc3ccc(Cl)cc3)c(=O)oc12	none
CCn1cc(C(=O)NCc2cccs2)c(=O)c2cc(S(=O)(=O)N3CCOCC3)ccc21	none (no result: CSN deneddyl inh, PKA-R2B activ, PKA-R1A activ, HNF4A DNA FP, Rpn11 inh)
CCC(=O)N(Cc1cc2cc(OC)ccc2[nH]c1=O)c1ccc(C)cc1C	PKA-R2B activ 20.8 | R2B FP artifact inactive | PKA-R2B confirm inactive
O=c1[nH]nc(SCc2nnc(-c3cccc(Cl)c3)o2)n1C1CCCCC1	PKA-R2B activ 19.5 | R2B FP artifact inactive | PKA-R2B confirm inactive
